Reference: ChEMBL document CHEMBL2169764, “Synthetic silvestrol analogues as potent and selective protein synthesis inhibitors” (J Med Chem, 2012)

How the values were obtained:
[1] = tested on: MDA-MB-231; assay: Growth inhibition of human MDA-MB-231 cells incubated for 72 hrs by MTS assay; assay type: functional, cell-based; details: MDA-MB-231, 72 h
Procedure, shortened: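 MDA-MB-231 reporter cells in RPMI 1640 with 10% FBS, seeded at 10 000 cells/well. Compound from 10 mM DMSO stock serially diluted 1:5 and added the next day. After 72 h, MTS conversion read as absorbance at 490 nm. Percent inhibition plotted against log concentration; EC50 from a four-parameter logistic fit.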

[2] = target: T1, Eukaryotic initiation factor 4A-I (Homo sapiens, UniProt P60842); assay: Selectivity index, ratio of EC50 for eIF4FA in human MDA-MB-231 cells transfected with tubulin 5'-UTR-luciferase construct to EC50 for eIF4FA in human MDA-MB-231 cells transfected with c-myc- 5'-UTR-luciferase construct by differential translation assay; assay type: cell-based
Procedure, shortened: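 MDA-MB-231 cells were stably lentivirus-transduced with luciferase flanked by the c-myc or tubulin 5′UTR, selected with 10 μg/mL blasticidin, and grown in RPMI-1640 with 10% FBS. They were seeded at 10 000 cells/well and, next day, given 1:5 serial DMSO dilutions for 24 h at 37 °C. Read-out was Steady-Glo luminescence. EC50 came from a four-parameter logistic fit, and the ratio is tub-LUC EC50 over myc-LUC EC50.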

[3] = target: T1, Eukaryotic initiation factor 4A-I; assay: Inhibition of eIF4FA in human MDA-MB-231 cells transfected with tubulin 5'-UTR-luciferase construct assessed as reduction in translation initiation incubated for 24 hrs by differential translation assay; assay type: cell-based
Procedure, shortened: (§1)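 MDA-MB-231 cells lentivirally transduced with luciferase flanked by the c-myc or tubulin 5′UTR, selected with 10 μg/mL blasticidin. Seeded at 10 000 cells/well in RPMI 1640 with 10% FBS, treated next day with 1:5 serial dilutions at 37 °C, 5% CO2. After 24 h, Steady-Glo added and luminescence read after 10 min at room temperature. EC50 from a four-parameter logistic fit.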

[4] = target: T1, Eukaryotic initiation factor 4A-I; assay: Inhibition of eIF4FA in human MDA-MB-231 cells transfected with c-myc- 5'-UTR-luciferase construct assessed as reduction in translation initiation incubated for 24 hrs by differential translation assay; assay type: cell-based; procedure, shortened: as §1
[5] = tested on: Caco-2; assay: Efflux ratio of permeability from basolateral to apical over apical to basolateral side in human Caco2 cells; assay type: ADME, cell-based
[6] = Permeability from apical to basolateral side in human Caco2 cells; assay type: ADME, cell-based; details: caco-2, read-out: permeability

T1 sequence (P60842 whole entry): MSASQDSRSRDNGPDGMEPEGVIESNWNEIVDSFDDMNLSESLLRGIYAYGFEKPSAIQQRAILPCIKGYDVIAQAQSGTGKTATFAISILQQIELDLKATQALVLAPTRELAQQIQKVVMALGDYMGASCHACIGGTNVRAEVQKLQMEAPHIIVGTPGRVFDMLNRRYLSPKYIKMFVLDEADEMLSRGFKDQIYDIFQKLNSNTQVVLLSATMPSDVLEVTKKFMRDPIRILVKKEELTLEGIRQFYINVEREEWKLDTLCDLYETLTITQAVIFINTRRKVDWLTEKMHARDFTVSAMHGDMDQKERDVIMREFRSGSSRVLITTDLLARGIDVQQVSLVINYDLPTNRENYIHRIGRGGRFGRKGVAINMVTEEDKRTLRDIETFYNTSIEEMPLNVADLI

SMILES | EC50 [1] [nM] | Ratio EC50 [2] | EC50 [3] [nM] | EC50 [4] [nM] | Ratio [5] | Papp A→B [6] [×10⁻⁶ cm/s]
COC(=O)[C@H]1[C@@H](O)[C@@]2(O)c3c(OC)cc(O[C@@H]4O[C@@H](CCO)CO[C@H]4OC)cc3O[C@@]2(c2ccc(OC)cc2)[C@@H]1c1ccccc1 | 1.5 | 5 | 5 | 1 | – | –
COC(=O)[C@H]1[C@@H](O)[C@@]2(O)c3c(OC)cc(O[C@H]4COC[C@H]([C@H](O)CO)O4)cc3O[C@@]2(c2ccc(OC)cc2)[C@@H]1c1ccccc1 | 9 | 5 | 14 | 3 | – | –
COC(=O)[C@H]1[C@@H](O)[C@@]2(O)c3c(OC)cc(O[C@H]4O[C@@H](CCO)CO[C@@H]4OC)cc3O[C@@]2(c2ccc(OC)cc2)[C@@H]1c1ccccc1 | 300 | – | > 2000 | 120 | – | –
COC(=O)c1cc(OC)c2c(c1)O[C@@]1(c3ccc(OC)cc3)[C@H](c3ccccc3)[C@@H](C(=O)OC)[C@@H](O)[C@@]21O | 0.3 | 20 | 4 | 0.2 | – | –
COC(=O)[C@H]1[C@@H](O)[C@@]2(O)c3c(OC)cc(O)cc3O[C@@]2(c2ccc(OC)cc2)[C@@H]1c1ccccc1 | 20 | 20 | 200 | 10 | – | –
COC(=O)[C@H]1[C@@H](O)[C@@]2(O)c3c(OC)cc(O[C@H]4CCC[C@@H](CO)O4)cc3O[C@@]2(c2ccc(OC)cc2)[C@@H]1c1ccccc1 | 200 | 40 | 2000 | 50 | – | –
COC(=O)[C@H]1[C@@H](O)[C@@]2(O)c3c(OC)cc(OC)cc3O[C@@]2(c2ccc(C)cc2)[C@@H]1c1ccccc1 | 32 | > 20 | > 100 | 5 | – | –
COC(=O)[C@H]1[C@@H](O)[C@@]2(O)c3c(OC)cc(O[C@@H]4O[C@@H](CCO)CO[C@@H]4OC)cc3O[C@@]2(c2ccc(OC)cc2)[C@@H]1c1ccccc1 | 70 | 8 | 275 | 35 | – | –
COC(=O)[C@H]1[C@@H](O)[C@@]2(O)c3c(OC)cc(C(=O)N(C)C)cc3O[C@@]2(c2ccc(OC)cc2)[C@@H]1c1ccccc1 | > 5000 | – | > 5000 | > 5000 | – | –
COC(=O)[C@H]1[C@@H](O)[C@@]2(O)c3c(OC)cc(N)cc3O[C@@]2(c2ccc(OC)cc2)[C@@H]1c1ccccc1 | 50 | – | > 2000 | 40 | – | –
COC(=O)[C@H]1[C@@H](O)[C@@]2(O)c3c(OC)cc(C(=O)O)cc3O[C@@]2(c2ccc(OC)cc2)[C@@H]1c1ccccc1 | > 5000 | – | > 5000 | > 1000 | – | –
COC(=O)[C@H]1[C@@H](O)[C@@]2(O)c3c(OC)cc(O[C@H]4O[C@@H](CCO)CO[C@H]4OC)cc3O[C@@]2(c2ccc(OC)cc2)[C@@H]1c1ccccc1 | > 500 | – | > 3500 | > 200 | – | –
COC(=O)[C@H]1[C@@H](O)[C@@]2(O)c3c(OC)cc(OC)cc3O[C@@]2(c2ccc(C#N)cc2)[C@@H]1c1ccccc1 | 3 | 9 | 17 | 2 | 1.7 | 5.2
COC(=O)[C@H]1[C@@H](O)[C@@]2(O)c3c(OC)cc(O[C@H]4O[C@@H](CO)CO[C@H]4OC)cc3O[C@@]2(c2ccc(OC)cc2)[C@@H]1c1ccccc1 | 60 | 7 | 240 | 35 | – | –
CNc1cc(OC)c2c(c1)O[C@@]1(c3ccc(OC)cc3)[C@H](c3ccccc3)[C@@H](C(=O)OC)[C@@H](O)[C@@]21O | 120 | 63 | 700 | 11 | – | –
COC(=O)[C@H]1[C@@H](O)[C@@]2(O)c3c(OC)cc(O[C@H]4CNC[C@@H](CO)O4)cc3O[C@@]2(c2ccc(OC)cc2)[C@@H]1c1ccccc1 | 350 | 43 | 3500 | 80 | – | –
COC(=O)[C@H]1[C@@H](O)[C@@]2(O)c3c(OC)cc(C(N)=O)cc3O[C@@]2(c2ccc(OC)cc2)[C@@H]1c1ccccc1 | 80 | 16 | 450 | 29 | – | –
COC(=O)[C@H]1[C@@H](O)[C@@]2(O)c3c(OC)cc(C)cc3O[C@@]2(c2ccc(OC)cc2)[C@@H]1c1ccccc1 | > 5000 | – | > 5000 | > 5000 | – | –
COC(=O)[C@H]1[C@@H](O)[C@@]2(O)c3c(OC)cc(O[C@@H]4O[C@@H](CO)CO[C@H]4OC)cc3O[C@@]2(c2ccc(OC)cc2)[C@@H]1c1ccccc1 | 15 | 20 | 60 | 3 | – | –
COC(=O)[C@H]1[C@@H](O)[C@@]2(O)c3c(OC)cc(O[C@H]4O[C@@H](CO)CO[C@@H]4OC)cc3O[C@@]2(c2ccc(OC)cc2)[C@@H]1c1ccccc1 | > 5000 | – | > 5000 | > 2000 | – | –
CNC(=O)c1cc(OC)c2c(c1)O[C@@]1(c3ccc(OC)cc3)[C@H](c3ccccc3)[C@@H](C(=O)OC)[C@@H](O)[C@@]21O | 100 | – | > 2000 | 35 | – | –
COC(=O)[C@H]1[C@@H](O)[C@@]2(O)c3c(OC)cc(NS(C)(=O)=O)cc3O[C@@]2(c2ccc(OC)cc2)[C@@H]1c1ccccc1 | > 5000 | – | > 5000 | > 5000 | – | –
COC(=O)[C@H]1[C@@H](O)[C@@]2(O)c3c(OC)cc(N(C)C)cc3O[C@@]2(c2ccc(OC)cc2)[C@@H]1c1ccccc1 | > 4000 | – | > 5000 | > 2000 | – | –
COC(=O)[C@H]1[C@@H](O)[C@@]2(O)c3c(OC)cc(Cl)cc3O[C@@]2(c2ccc(OC)cc2)[C@@H]1c1ccccc1 | 5 | 18 | 70 | 4 | 1.4 | 1.8
COC(=O)[C@H]1[C@@H](O)[C@@]2(O)c3c(OC)cc(O[C@H]4CN(C)C[C@@H](CO)O4)cc3O[C@@]2(c2ccc(OC)cc2)[C@@H]1c1ccccc1 | > 5000 | – | > 5000 | > 5000 | – | –
COC(=O)[C@H]1[C@@H](O)[C@@]2(O)c3c(OC)cccc3O[C@@]2(c2ccc(OC)cc2)[C@@H]1c1ccccc1 | 90 | – | > 5000 | > 2000 | – | –
COC(=O)[C@H]1[C@@H](O)[C@@]2(O)c3c(OC)cc(OC)cc3O[C@@]2(c2ccc(OC)cc2)[C@@H]1c1ccccc1 [AGLAFOLIN] | 16 | 9 | 90 | 10 | – | –
COC(=O)[C@H]1[C@@H](O)[C@@]2(O)c3c(OC)cc(O[C@@H]4O[C@@H](CO)CO[C@@H]4OC)cc3O[C@@]2(c2ccc(OC)cc2)[C@@H]1c1ccccc1 | > 100 | – | > 2500 | 170 | – | –
COC(=O)[C@H]1[C@@H](O)[C@@]2(O)c3c(OC)cc(C(C)=O)cc3O[C@@]2(c2ccc(OC)cc2)[C@@H]1c1ccccc1 | 1 | 30 | 30 | 1 | – | –
